# Screening data as filed in PubChem.
# Ecoli rRNA inh – reduced GFP signal of wild-type E. coli, primary screen, bacterial rRNA inhibitor project, GFP/RFP fluorescence, OD600, single point | E. coli WT GFP vs humanized-ribosome RFP mutants, 24 h; stronger effect = lower value; DMSO median 0, no signal -100 | GFP signal change (wild-type ribosome), % (concentration not given with the values) | actives 1.6% (n = 350,000);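 active = significant combined selectivity score with lowered wild-type GFP, culture density cut under 30%, mutant RFP and density less affected; inactive = any of these conditions unmet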
# DENV2 CPE – inhibitors of DENV2 cytopathic effect, primary screen, cell-based, plate reader, single concentration | DENV2-infected cells, cytopathic effect rescue | CPE inhibition, % at 9.99 µM | actives 1.7% (n = 350,000); in the data active = CPE inhibition above about 20%, passing the limit was not always enough; tested in BHK-21 cells;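 note: 0% = median of neutral control wells and 100% = median of positive control wells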
# PfHsp90 set2 – growth inhibition of PfHsp90-expressing yeast, primary screen, antimalarial PfHsp90 inhibitor project, S. cerevisiae, BacTiter-Glo luminescence, single point, set 2. BacTiter-Glo ATP, 48 h; yeast lacking PDR1 and PDR3 efflux regulators. actives 0.32% (n = 310,000). inhibition, % at 9.4 µM;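 active = every replicate shows inhibition above about 80%, whatever the replicate mean, limit read from the data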;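 note: 0% = DMSO neutral controls and 100% = 20 µM radicicol positive controls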
# S100A4 inh HTS – inhibitors of S100A4-myosin IIA peptide binding, primary screen, biochemical, fluorescence polarization, TAMRA-MyoIIA peptide; Protein S100-A4 (Homo sapiens), P26447; inhibition, % at 10.7 µM; actives 0.14% (n = 360,000); AID 652163, 2013;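 active = mean inhibition of at least 70% across replicates, with every replicate also reaching that level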
#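 Material: S100A4 monomer protein | Medium: HEPES pH 7.2 with CaCl2, KCl, NaCl, DTT, Triton | Reagent: Labelled myosin peptide probe, 5 nM | Doses: One dose per compound | Times: 5 min incubation before reading | Benchmarks: Neutral control DMSO, positive control TFP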
# AF4-AF9 inh – inhibitors of AF4 peptide binding to AF9, primary screen, biochemical, AlphaScreen, biotin-AF4 peptide, FLAG-AF9, single point. actives 0.47% (n = 350,000). Protein AF-9 (Homo sapiens), P42568. inhibition, % at 10 µM. AID 651704, 2012;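 active = every replicate reaching a set inhibition limit, whatever the replicate mean, cut at about 25% in these data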;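 note: 0% = plate neutral control median and 100% = total signal loss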
# Target sequence (P42568 whole entry, looked up): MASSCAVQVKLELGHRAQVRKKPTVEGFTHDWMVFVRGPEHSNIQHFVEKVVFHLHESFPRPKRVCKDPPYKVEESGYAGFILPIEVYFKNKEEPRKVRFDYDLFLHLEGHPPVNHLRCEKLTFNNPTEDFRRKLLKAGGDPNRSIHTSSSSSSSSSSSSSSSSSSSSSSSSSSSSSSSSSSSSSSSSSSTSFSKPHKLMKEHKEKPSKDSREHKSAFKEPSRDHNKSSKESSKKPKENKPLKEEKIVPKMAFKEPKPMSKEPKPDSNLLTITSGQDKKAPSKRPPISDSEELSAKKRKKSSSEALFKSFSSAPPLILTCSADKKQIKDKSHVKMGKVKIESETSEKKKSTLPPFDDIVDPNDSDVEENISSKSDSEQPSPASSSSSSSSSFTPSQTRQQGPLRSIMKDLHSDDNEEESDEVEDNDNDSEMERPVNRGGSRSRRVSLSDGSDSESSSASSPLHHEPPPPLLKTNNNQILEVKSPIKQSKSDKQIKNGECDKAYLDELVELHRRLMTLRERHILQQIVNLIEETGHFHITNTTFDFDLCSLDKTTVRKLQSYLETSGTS
# Cneo AK release – Cryptococcus neoformans cell lysis inducers, primary screen, AK release luminescence, single concentration; C. neoformans lysis, adenylate kinase release luminescence, 4 h; normalised: neutral wells 0, clomiphene wells 100; AID 651654, 2012; lysis activity, % at 15 µM; actives 0.2% (n = 360,000);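 active = mean lysis activity across replicates of at least 80%, whatever share of replicates individually reach that level; inactive = mean lysis activity below 80%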
#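 Material: C. neoformans cells; Schedule: 4 h static compound exposure, 37 °C, read 1 h post-reagent; Measured by: adenylate kinase release luminescence; Read-out: signal increase indicating cell lysis; Controls: Clomiphene as positive lysis control.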
# * marks the source's active call; other numbers are inactive results; ? = inconclusive; nt = no result shown. In the library only some 3.2% were active in any assay of this set; here they are far more common.
SMILES,Ecoli rRNA inh,DENV2 CPE,PfHsp90 set2,S100A4 inh HTS,AF4-AF9 inh,Cneo AK release
CCC(=O)N1CC2(C1)[C@H](c1ccc(-c3ccc(F)cc3)cc1)[C@@H](CO)N2C(=O)CC,-3,-11,nt,5,-2,nt
COc1cccc(-n2nnnc2SCC(=O)NCc2ccc3c(c2)OCO3)c1,-21*,-5,-11,-16,-35,-2
C[C@@H]1CCCCO[C@H](CN(C)S(=O)(=O)c2cn(C)cn2)[C@H](C)CN([C@@H](C)CO)C(=O)c2cc(NC(=O)Cc3ccccc3)ccc2O1,-1,-7,nt,nt,nt,-5
NC(=O)Cn1cc(/C=N\NS(=O)(=O)c2ccc(Cl)cc2)c2ccccc21,-11,6,-17,3,-2,4
CCCNC(=O)N1c2ccccc2Sc2ccccc21,-18,1,-8,0,-2,nt
C[C@H](CO)N1C[C@H](C)[C@@H](CN(C)S(C)(=O)=O)Oc2cc(C#Cc3ccccc3)ccc2S1(=O)=O,-5,0,nt,-2,-5,91*
CN(C)/C=N/c1ncc(C(=O)c2ccccc2)s1,nt,nt,-14,nt,nt,0
C[C@@H]1CN([C@H](C)CO)C(=O)CCCn2nncc2CO[C@@H]1CN(C)Cc1ccc2c(c1)OCCO2,2,nt,nt,nt,nt,nt
NC(=O)NN=C1CC2CC1C1C=CCC21 (configuration not stated),0,-2,17,8,3,nt
FC(F)(F)c1cc(CCN2CCNC[C@H]2Cc2cccc3ccccc23)cc(C(F)(F)F)c1,-55,84*,6,5,4,7
COC(=O)[C@H](Cc1c[nH]c2ccccc12)NCc1cccc(B(O)O)c1,-24*,-11,-15,3,2,1
Cc1cccc(NC(=S)NNC(=O)c2csc3c2CCC(C)C3)c1 (configuration not stated),-40*,-1,0,-1,-11,5
COc1ccccc1C1CCN(C(=O)c2ccccc2)CC1,-10,-1,0,-2,0,-1
CO[C@H]1CN(C)C(=O)c2ccc(NC(=O)C3CC3)cc2OC[C@H](C)N(Cc2cccnc2)C[C@H]1C,-1,-3,nt,1,-1,7
CC(C)(O)C#Cc1ccc([C@@H]2[C@@H](CO)N3CCCCN(C(=O)c4ccc(F)cc4)C[C@@H]23)cc1,-2,83*,nt,5,-12,-1
C[C@H](CO)N1C[C@H](C)[C@H](CN(C)S(=O)(=O)c2ccccc2)Oc2c(NC(=O)Nc3cccc4ccccc34)cccc2C1=O,0,-6,nt,-7,0,nt
C/C=C/c1ccc([C@@H]2[C@@H](CO)N(C(C)=O)[C@@H]2CNC(=O)CC2CC2)cc1,1,86*,nt,1,6,5
CO[C@@H]1CN(C)C(=O)c2cc(NC(=O)c3ccccc3F)ccc2OC[C@@H](C)N(C(=O)c2ccccc2F)C[C@@H]1C,-5,-2,nt,2,2,-11
CC(=NNc1cc(C)c2ccccc2n1)c1ccccn1,nt,-5,nt,6,29*,nt
CNC(=S)NC1CC2CCCC(C1)N2Cc1ccccc1OC (configuration not stated),-17*,6,-1,5,0,1
C=C1SC(Nc2c(C)cc(C)cc2C)=NC12CCCCC2,-50*,?,7,-23,17,6
CCCC#Cc1ccc2c(c1)O[C@H](CN(C)Cc1ccccc1)[C@@H](C)CN([C@H](C)CO)S2(=O)=O,-2,-2,nt,-4,1,21
CCCNC(=O)C[C@@H]1CC[C@H]2[C@@H](COc3ccc(NC(=O)c4cccc(C(F)(F)F)c4)cc3C(=O)N2C)O1,0,24*,nt,-27,1,0
CCOc1ccc(S(=O)(=O)Nc2ccc(S(=O)(=O)N3CCCC3)cc2)cc1,-27*,nt,17,44,nt,0
Cc1noc(C)c1NC(=O)Nc1cccc2c1O[C@@H](CN(C)Cc1ccc(-c3ccccc3)cc1)[C@H](C)CN([C@H](C)CO)C2=O,-7,39*,nt,-16,-2,-2
SMILES,Ecoli rRNA inh,DENV2 CPE,PfHsp90 set2,S100A4 inh HTS,AF4-AF9 inh,Cneo AK release
C[C@@H](NC(=O)C[C@@H]1CC[C@H]2[C@@H](COC[C@H](O)CN2C(=O)Nc2cc(Cl)cc(Cl)c2)O1)c1ccccc1,-25,40*,nt,-3,0,-2
C[C@H]1CN([C@@H](C)CO)C(=O)c2cc(-c3ccc(F)cc3)cnc2O[C@@H]1CN(C)CC1CCCCC1,5,-16,nt,-5,-16,90*
CCN(c1ccc(OC)cc1)S(=O)(=O)c1ccc2c(c1)NC(=O)CS2,-27*,11,2,-1,-14,-15
C[C@@H]1CN([C@@H](C)CO)C(=O)c2cc(NC(=O)c3ccccc3)ccc2O[C@@H](C)CCCCO[C@H]1CN(C)C(=O)c1ccccc1,-4,8,nt,9,2,-1
CCCC#Cc1ccc2c(c1)O[C@@H](CN(C)C)[C@H](C)CN([C@@H](C)CO)S2(=O)=O,1,11,nt,-5,-3,2
CCOC(=O)N1CCN(Cc2ccccc2Cl)CC1,nt,nt,-17,nt,nt,0
CC(C)Cn1nc(C(=O)Nc2cccc(S(=O)(=O)N3CCCC3)c2)c2ccccc2c1=O,-5,15,6,-6,-13,4
C[C@@H]1CCCCO[C@H](CN(C)C(=O)Nc2ccc3c(c2)OCO3)[C@H](C)CN([C@@H](C)CO)C(=O)c2cc(NC(=O)CCCN(C)C)ccc2O1,0,11,nt,14,8,-1
Cn1cc([C@]2(O)C(=O)Nc3ccccc32)c2ccccc21,11,31*,nt,-3,nt,nt
OC(c1ccccc1)(c1nc(-c2cccc(C(F)(F)F)c2)cs1)C(F)(F)F (configuration not stated),-21,-2,nt,-5,-5,-13
NC(=O)NOCc1ccccc1,25,0,7,-2,-2,nt
O=C(C[C@@H]1CC[C@@H]2[C@H](COC[C@@H](O)CN2C(=O)c2ccccc2)O1)Nc1ccccc1,-2,1,nt,nt,nt,0
